Results as given in ChEMBL document CHEMBL1124774, “Synthesis and biological activity of some derivatives of rifamycin P” (1990).
In brackets after ≈: the same amount, converted by molar mass.

Columns and labels:
Streptococcus pyogenes [1] = assay: In vitro antibacterial activity of compound against Streptococcus pyogenes C 203 SKF 13400; assay type: functional
In short: (§1)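 Streptococcal MICs were run by twofold microdilution in Todd-Hewitt broth over 128-0.0001 µg/mL. Inoculum was 10^4 cfu/mL, with incubation at 37 °C for 18-24 h.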

Mycobacterium avium [2] = assay: Minimum inhibitory concentration of compound against 20 Mycobacterium avium complex (MAC) clinical isolates
Haemophilus influenzae = assay: In vitro antibacterial activity of compound against Haemophilus influenzae ATCC 19418; assay type: functional
Pseudomonas aeruginosa = assay: In vitro antibacterial activity of compound against Pseudomonas aeruginosa ATCC 10145; assay type: functional
In short: (§2)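 Twofold microdilution MIC in Iso-Sensitest broth over 128-0.0001 µg/mL. Inoculum was 10^4 cfu/mL, with incubation at 37 °C for 18-24 h.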

Enterococcus faecalis = assay: In vitro antibacterial activity of compound against Streptococcus faecalis ATCC 7080.; assay type: functional; in short: as §2
Neisseria gonorrhoeae = assay: In vitro antibacterial activity of compound against Neisseria gonorrhoeae ISM 68/126; assay type: functional
Staphylococcus aureus [3] = assay: In vitro antibacterial activity of compound against Staphylococcus aureus Tour L 165; assay type: functional; in short: as §2
Escherichia coli = assay: In vitro antibacterial activity of compound against Escherichia coli SKF 12140; assay type: functional
Proteus vulgaris = assay: In vitro antibacterial activity of compound against Proteus vulgaris X19H ATCC 881; assay type: functional
Mycobacterium avium [4] = assay: 90% inhibition of the 20 Mycobacterium avium complex (MAC) clinical isolates
Klebsiella pneumoniae = assay: In vitro antibacterial activity of compound against Klebsiella pneumoniae ISM; assay type: functional
[5] = system: Staphylococcus epidermidis; assay: In vitro antibacterial activity of compound against Staphylococcus epidermidis ATCC 12228; assay type: functional; in short: as §2
[6] = system: Mycobacterium tuberculosis; assay: In vitro antibacterial activity of compound against Mycobacterium tuberculosis H37Rv ATCC 9660; assay type: functional
Mycobacterium avium [7] = assay: 50% inhibition of the 20 Mycobacterium (MAC) avium complex clinical isolates; assay type: functional
In short: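 Agar-dilution MICs, 2-fold dilutions over 128-0.0001 μg/mL, on Middlebrook 7H10 agar with 2% glycerol and 10% OADC. Organisms from Loevenstein-Jensen slants were grown in 7H9 broth with 0.5% Tween and 10% OADC, adjusted to McFarland no. 1, and spotted with a multipoint inoculator. Plates were sealed and incubated at 22, 30 or 37 °C for 4-20 days depending on strain.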

Streptococcus pneumoniae = assay: In vitro antibacterial activity of compound against Streptococcus pneumoniae UC 41; assay type: functional; in short: as §1
Staphylococcus aureus [8] = assay: Activity in the murine model (OS route) of Staphylococcus aureus tour septicemia; assay type: functional
In short: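 Male and female CD1 mice (18-22 g) were infected ip with S. aureus Tour. The challenge was set so untreated mice died within 48 h. Groups were five mice, dosed once daily for 3 days starting immediately after infection. ED50 was calculated on day 10 from the percentage surviving at each dose.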

Streptococcus pyogenes [9] = assay: Inhibitory concentration of compound against Streptococcus pyogenus septicemia in the mouse, administarted in subcutaneous route; assay type: functional; settings: sc
In short: (§3)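 Male and female CD1 mice (18-22 g) were infected ip with S. pyogenes C203, with the challenge set so untreated mice died within 48 h. Groups of five received a single treatment immediately after infection. ED50 was calculated from the percentage surviving at each dose on day 10.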

Streptococcus pyogenes [10] = assay: Minimum inhibitory concentration of compound against Streptococcus pyogenus septicemia in the mouse; assay type: functional
Streptococcus pyogenes [11] = assay: Inhibitory concentration of compound against Streptococcus pyogenus septicemia in the mouse, administarted in OS route; assay type: functional; in short: as §3

Row | Compound | MIC (Streptococcus pyogenes [1]) [µg/mL] | MIC (Mycobacterium avium [2]) [µg/mL] | MIC (Haemophilus influenzae) [µg/mL] | MIC (Pseudomonas aeruginosa) [µg/mL] | MIC (Enterococcus faecalis) [µg/mL] | MIC (Neisseria gonorrhoeae) [µg/mL] | MIC (Staphylococcus aureus [3]) [µg/mL] | MIC (Escherichia coli) [µg/mL] | MIC (Proteus vulgaris) [µg/mL] | MIC90 (Mycobacterium avium [4]) [µg/mL] | MIC (Klebsiella pneumoniae) [µg/mL] | MIC [5] [µg/mL] | MIC [6] [µg/mL] | MIC50 (Mycobacterium avium [7]) [µg/mL] | MIC (Streptococcus pneumoniae) [µg/mL] | ED50 (Staphylococcus aureus [8]) [mg/kg] | ED50 (Streptococcus pyogenes [9]) [mg/kg] | MIC (Streptococcus pyogenes [10]) [µg/mL] | ED50 (Streptococcus pyogenes [11]) [mg/kg]
1 | COC1/C=C/OC2(C)Oc3c(C)c(O)c4c(O)c(c5sc(N6CCOCC6)nc5c4c3C2=O)NC(=O)/C(C)=C\C=C\C(C)C(O)C(C)C(O)C(C)C(OC(C)=O)C1C (centres undefined) | 0.032 (≈ 0.0388 µM) | > 16 | 0.5 (≈ 0.607 µM) | 16 (≈ 19.4 µM) | 1 (≈ 1.21 µM) | 0.125 (≈ 0.152 µM) | 0.002 (≈ 0.00243 µM) | 16 (≈ 19.4 µM) | 8 (≈ 9.71 µM) | 128 (≈ 155 µM) | 32 (≈ 38.8 µM) | 0.063 (≈ 0.0765 µM) | 2 (≈ 2.43 µM) | 32 (≈ 38.8 µM) | 0.016 (≈ 0.0194 µM) |  |  |  | 
2 | COC1/C=C/OC2(C)Oc3c(C)c(O)c4c(O)c(c5sc(N6CCN(CCO)CC6)nc5c4c3C2=O)NC(=O)/C(C)=C\C=C\C(C)C(O)C(C)C(O)C(C)C(OC(C)=O)C1C (centres undefined) | 0.016 (≈ 0.0185 µM) |  | 0.125 (≈ 0.144 µM) | 16 (≈ 18.5 µM) | 4 (≈ 4.61 µM) | 0.125 (≈ 0.144 µM) | 0.016 (≈ 0.0185 µM) | 8 (≈ 9.23 µM) | 16 (≈ 18.5 µM) |  | 32 (≈ 36.9 µM) | 0.125 (≈ 0.144 µM) | 1 (≈ 1.15 µM) |  | 0.008 (≈ 0.00923 µM) | > 20 |  |  | 
3 | CCCCNc1nc2c(s1)c1c(O)c3c(O)c(C)c4c(c32)C(=O)C(C)(O/C=C/C(OC)C(C)C(OC(C)=O)C(C)C(O)C(C)C(O)C(C)/C=C/C=C(/C)C(=O)N1)O4 (centres undefined) | 0.063 (≈ 0.0778 µM) | 2 (≈ 2.47 µM) | 0.125 (≈ 0.154 µM) | 8 (≈ 9.88 µM) | 1 (≈ 1.23 µM) | 0.125 (≈ 0.154 µM) | 0.032 (≈ 0.0395 µM) | 16 (≈ 19.8 µM) | 16 (≈ 19.8 µM) | 64 (≈ 79 µM) | 64 (≈ 79 µM) | 0.016 (≈ 0.0198 µM) |  | 32 (≈ 39.5 µM) | 0.063 (≈ 0.0778 µM) |  | 6.6 | 0.063 (≈ 0.0778 µM) | > 10
4 | CCOC(=O)N1CCN(c2nc3c(s2)c2c(O)c4c(O)c(C)c5c(c43)C(=O)C(C)(O/C=C/C(OC)C(C)C(OC(C)=O)C(C)C(O)C(C)C(O)C(C)/C=C/C=C(/C)C(=O)N2)O5)CC1 (centres undefined) | 0.063 (≈ 0.0704 µM) |  | 0.125 (≈ 0.14 µM) | 32 (≈ 35.8 µM) | 4 (≈ 4.47 µM) | 0.125 (≈ 0.14 µM) | 0.063 (≈ 0.0704 µM) | 16 (≈ 17.9 µM) | 16 (≈ 17.9 µM) |  | 32 (≈ 35.8 µM) | 0.063 (≈ 0.0704 µM) | 2 (≈ 2.23 µM) |  | 0.063 (≈ 0.0704 µM) |  |  |  | 
5 | CCCCN(CCCC)c1nc2c(s1)c1c(O)c3c(O)c(C)c4c(c32)C(=O)C(C)(O/C=C/C(OC)C(C)C(OC(C)=O)C(C)C(O)C(C)C(O)C(C)/C=C/C=C(/C)C(=O)N1)O4 (centres undefined) | 0.125 (≈ 0.144 µM) | 0.25 (≈ 0.289 µM) | 1 (≈ 1.15 µM) | > 128 | 4 (≈ 4.62 µM) | 2 (≈ 2.31 µM) | 0.063 (≈ 0.0727 µM) | > 128 | > 128 | 2 (≈ 2.31 µM) | > 128 | 0.125 (≈ 0.144 µM) |  | 1 (≈ 1.15 µM) | 0.063 (≈ 0.0727 µM) |  | 1.62 | 0.125 (≈ 0.144 µM) | 1.23
